Article PMC3040456 (Current Chemical Genomics, 2010)
Like-named read-outs stand apart in the source and are kept apart here. Blank lines part the entries; values can stand above or below the compound they belong to.

Assays:
[1] = system: GLA; settings: cited from earlier work
[2] = biological target: T1, α-Galactosidase A from green coffee beans (Coffea arabica, UniProt Q42656); assay: GLA enzyme assay with 4MU-α-Gala, purified enzyme from green coffee beans; type: biochemical; settings: for selectivity for GLA over GC (words): GLA vs GC; for inhibitory activity against GLA in qHTS and confirmation: bioactive 6,160 compound set; for IC50: read-out: IC50 for GLA, coffee bean GLA 1 nM, 40 μM 4MU-α-Gala, pH 5.9
T1 sequence (Q42656 16-378): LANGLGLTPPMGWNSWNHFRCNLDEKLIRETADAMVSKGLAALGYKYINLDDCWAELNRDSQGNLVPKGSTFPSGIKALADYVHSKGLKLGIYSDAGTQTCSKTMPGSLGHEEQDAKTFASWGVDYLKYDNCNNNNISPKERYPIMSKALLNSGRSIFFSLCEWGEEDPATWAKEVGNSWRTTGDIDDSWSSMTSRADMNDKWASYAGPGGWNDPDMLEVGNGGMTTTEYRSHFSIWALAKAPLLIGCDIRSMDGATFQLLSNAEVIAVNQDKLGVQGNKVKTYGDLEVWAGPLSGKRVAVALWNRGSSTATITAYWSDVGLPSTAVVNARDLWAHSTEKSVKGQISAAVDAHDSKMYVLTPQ

[3] = biological target: T2, human recombinant glucocerebrosidase (GC) (Homo sapiens, UniProt P04062, R534H); assay: glucocerebrosidase; type: biochemical
T2 sequence (P04062 40-536 R534H): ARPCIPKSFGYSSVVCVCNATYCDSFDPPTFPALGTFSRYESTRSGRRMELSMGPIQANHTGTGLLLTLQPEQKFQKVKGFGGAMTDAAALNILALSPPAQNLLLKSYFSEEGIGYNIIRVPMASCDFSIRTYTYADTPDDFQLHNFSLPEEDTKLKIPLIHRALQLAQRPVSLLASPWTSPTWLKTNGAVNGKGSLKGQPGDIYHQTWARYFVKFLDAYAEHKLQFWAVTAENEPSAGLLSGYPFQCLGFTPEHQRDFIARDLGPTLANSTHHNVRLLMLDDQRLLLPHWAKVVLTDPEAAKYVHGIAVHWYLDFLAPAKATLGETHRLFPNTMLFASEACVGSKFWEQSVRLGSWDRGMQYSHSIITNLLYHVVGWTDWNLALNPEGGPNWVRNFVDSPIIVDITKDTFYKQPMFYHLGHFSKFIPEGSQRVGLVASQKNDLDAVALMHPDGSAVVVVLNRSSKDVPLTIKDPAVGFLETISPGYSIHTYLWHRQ
Outline: (§1)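 Enzyme (2 μl), then 23 nl test compound in DMSO, then 1 μl 4MU substrate; 30 min at 21 °C, NaOH/glycine stop (pH 11.6), fluorescence at ex 365/em 440 nm. Enzymes stored in 30% glycerol at -80°C. GC: clinical imiglucerase, 1.9 nM, 800 μM 4MU-β-Glc, citrate/phosphate pH 5.9. GAA: 8 nM, 160 μM 4MU-α-glc, same buffer titrated to pH 5.0.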

[4] = system: rice α-glucosidase (GAA); assay: α-glucosidase; type: biochemical; settings: enzyme 8 nM, substrate 160 μM
Outline: as §1

[5] = biological target: T3, human recombinant GLA (Homo sapiens, UniProt P06280); assay: qHTS with human recombinant GLA; type: biochemical; settings: human recombinant GLA screen
T3 sequence (P06280 32-429): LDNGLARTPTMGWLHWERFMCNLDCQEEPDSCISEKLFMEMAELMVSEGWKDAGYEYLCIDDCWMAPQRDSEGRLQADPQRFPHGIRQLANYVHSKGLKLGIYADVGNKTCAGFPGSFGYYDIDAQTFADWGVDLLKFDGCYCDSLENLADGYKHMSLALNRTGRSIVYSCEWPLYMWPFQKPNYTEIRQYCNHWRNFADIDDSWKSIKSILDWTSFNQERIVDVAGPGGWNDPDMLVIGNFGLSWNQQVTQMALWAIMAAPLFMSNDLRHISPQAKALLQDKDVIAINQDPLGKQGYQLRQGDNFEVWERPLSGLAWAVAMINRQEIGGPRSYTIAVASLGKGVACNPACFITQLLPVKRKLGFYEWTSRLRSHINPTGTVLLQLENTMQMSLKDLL

[6] = biological target: T4, GLA in human spleen homogenate (Homo sapiens, UniProt P06280); assay: qHTS with GLA in human spleen homogenate; type: biochemical; settings: human spleen homogenate screen
T4 sequence (P06280 32-429): T3 sequence (P06280 32-429)

[7] = biological target: T1, α-Galactosidase A from green coffee beans; assay: GLA enzyme kinetics assay; type: biochemical
[8] = read-out: IC50 for GC, enzyme 1.9 nM, substrate 800 μM

SMILES: OC[C@H]1NC[C@H](O)[C@@H](O)[C@H]1O [DGJ, 1-deoxygalactonojirimycin]
- IC50 ([1]; read-out: reported IC50 value): 0.003 µM

SMILES: O=C([O-])c1ccccc1-c1c2cc(Br)c(=O)cc-2oc2[c]([Hg+])c([O-])c(Br)cc12.[Na+].[Na+].[OH-] [merbromin]
- selectivity for GLA over GC (words) [2]: not selective for GLA
- selectivity for GLA over GC (words) ([2]; listed as Merbromin): more potent against GC than GLA
- inhibitory activity against GLA in qHTS and confirmation [2]: relatively high inhibitory activity
- IC50 [2]: 1.38 µM
- IC50 [3, 8]: 0.63 µM
- inhibition of GAA [4]: slightly inhibited GAA

SMILES: CC(=O)[O][Hg][c]1ccccc1 [phenylmercuric acetate]
- selectivity for GLA over GC (words) [2]: not selective for GLA
- selectivity for GLA over GC (words) ([2]; listed as Phenylmercuric acetate): significantly more potent against GC than GLA
- inhibitory activity against GLA in qHTS and confirmation [2]: relatively high inhibitory activity
- IC50 [2]: 7.42 µM
- IC50 [3, 8]: 0.082 µM
- inhibition of GAA [4]: did not inhibit GAA

Further lines, with some results ahead:

- selectivity for GLA over GC (words) [2]: showed selectivity for GLA over GC
- inhibitory activity against GLA in qHTS and confirmation [2]: relatively high inhibitory activity
- IC50 [3]: 122 µM
- inhibition of GAA [4]: did not inhibit GAA
- activity with the human enzyme [5]: not active
- activity with the human enzyme [6]: not active
- Ki [7]: 5.5 µM
- type of inhibition ([7]; Lineweaver-burk plot): mixed type of inhibition
SMILES: Cc1c(OCC(F)(F)F)ccnc1C[S+]([O-])c1nc2ccccc2[nH]1 (stereo not drawn) [lansoprazole]

- effect on GLA activity ([2]; titration 0.15 to 40 mM): decreased the GLA activity
SMILES: C[C@H](CCC(=O)NCCS(=O)(=O)O)[C@H]1CC[C@H]2[C@@H]3[C@H](O)C[C@@H]4C[C@H](O)CC[C@]4(C)[C@H]3C[C@H](O)[C@]12C [sodium taurocholate]

- Km ([7]; pH 4.5): 102 µM
- Vmax ([7]; pH 4.5): 2.76 pmol/min
- Km ([7]; pH 5.9, 1 nM enzyme): 144 µM
- Vmax ([7]; pH 5.9, 1 nM enzyme): 5.74 pmol/min
SMILES: Cc1cc(=O)oc2cc(O[C@H]3O[C@H](CO)[C@H](O)[C@H](O)[C@H]3O)ccc12 [4MU-α-Gala, 4-methylumbelliferyl-α-D-galactopyranoside]
- Km ([1]; same substrate, pH 6.5): 239 µM
